Test results published in ChEMBL document CHEMBL1157669, “New oligo-beta-(1,3)-glucan derivatives as immunostimulating agents” (Bioorg Med Chem, 2010).
The source made the active and inactive calls. The calls are words filed in the database; no cut-off is given here.

What was measured:
Mus musculus [1] = assay: Immunostimulatory activity in BALB/c mouse assessed as induction of peripheral blood monocyte phagocytosis at 100 ug, ip after 24 hrs; type: functional, organism-based
Method in brief: (§1)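 Female BALB/c mice (6–8 weeks) were injected ip with oligosaccharide 24 h before the test. Heparinised (5 IU/mL) orbital plexus blood was incubated with synthetic HEMA microspheres. Two smears from two parallel samples were stained with Accustain. Monocytes and granulocytes holding three or more particles were scored positive. Mean ± SD; P <0.05.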

Mus musculus [2] = assay: Immunostimulatory activity in BALB/c mouse assessed as induction of peripheral blood granulocyte phagocytosis at 100 ug, ip after 24 hrs; type: functional, organism-based; method in brief: as §1
Mus musculus [3] = assay: Immunostimulatory activity in BALB/c mouse assessed as influx of macrophages into peritoneal cavity at 100 ug, ip after 24 hrs; type: functional, organism-based
Method in brief: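 Female BALB/c mice (6–8 weeks) got one ip injection of sample. Peritoneal cavity cells were collected and percentages of macrophages, lymphocytes and mast cells scored. Values are the mean of three independent experiments ± SD.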

Mus musculus [4] = assay: Immunostimulatory activity in BALB/c mouse assessed as induction of peritoneal macrophage phagocytosis at 100 ug, ip after 24 hrs; type: functional, organism-based
Method in brief: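 Oligosaccharide was given ip to female BALB/c mice (6–8 weeks) 24 h before harvest. Peritoneal macrophages were isolated, diluted to 1×10⁷ in RPMI-1640 with 5% fetal calf serum, and incubated with HEMA microspheres. Smears were stained with Accustain, and phagocytosis was scored with differential counts; cells with three or more particles counted positive.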

Mus musculus [5] = assay: Immunostimulatory activity in BALB/c mouse assessed as decrease in lymphocyte count in peripheral blood at 100 ug, ip after 24 hrs; type: functional, organism-based
Mus musculus [6] = assay: Immunostimulatory activity in BALB/c mouse assessed as increase in granulocyte count in peripheral blood at 100 ug, ip after 24 hrs; type: functional, organism-based
Caco-2 = assay: Cytotoxicity against human Caco-2 cells assessed as effect on cell growth at 0.1 to 25 uM after 24 to 48 hrs by Hoechst 3342 staining-based imaging analysis; settings: caco-2, 25 µM
Method in brief: (§2)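 Human tumour lines (liver, colon, prostate, breast, lung) and resting normal diploid skin fibroblasts were grown per supplier guidance. 4×10³ cells/well attached for 24 h, then were exposed to increasing compound concentrations for 1 and 2 days. Cells were fixed in 4% paraformaldehyde, nuclei stained with Hoechst 3342, and counted by automated imaging from four pictures per well.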

[7] = Cytotoxicity against human skin fibroblast assessed as effect on cell growth at 0.1 to 25 uM after 24 to 48 hrs by Hoechst 3342 staining-based imaging analysis; method in brief: as §2
HCT-116 = assay: Cytotoxicity against human HCT116 cells assessed as effect on cell growth at 0.1 to 25 uM after 24 to 48 hrs by Hoechst 3342 staining-based imaging analysis; settings: hct-116, 25 µM; method in brief: as §2
[8] = Cytotoxicity against human NCI/ADR cells assessed as effect on cell growth at 0.1 to 25 uM after 24 to 48 hrs by Hoechst 3342 staining-based imaging analysis; method in brief: as §2
[9] = Cytotoxicity against human HuH7 cells assessed as effect on cell growth at 0.1 to 25 uM after 24 to 48 hrs by Hoechst 3342 staining-based imaging analysis; settings: huh-7, 25 µM; method in brief: as §2
PC-3 = assay: Cytotoxicity against human PC3 cells assessed as effect on cell growth at 0.1 to 25 uM after 24 to 48 hrs by Hoechst 3342 staining-based imaging analysis; settings: pc-3, 25 µM; method in brief: as §2
Mus musculus [10] = organism: Mus musculus; assay: Immunostimulatory activity in BALB/c mouse splenocytes assessed as induction of IL2 production at 100 ug after 72 hrs; type: functional, organism-based; settings: Splenocyte
Method in brief: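 Spleen cells came from female BALB/c mice (6–8 weeks) injected ip with oligosaccharide; controls were PBS-injected mice. Cells were plated at 2×10⁶/mL in RPMI-1640 with 5% FCS, with Concanavalin A added to positive-control wells. After 72 h at 37 °C and 5% CO₂, supernatant IL-2 was measured with a Quantikine mouse IL-2 kit. Mean of three independent experiments ± SD.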

Compound	Activity (Mus musculus [1])	Activity (Mus musculus [2])	Activity (Mus musculus [3])	Activity (Mus musculus [4])	Activity (Mus musculus [5])	Activity (Mus musculus [6])	Activity (Caco-2)	Activity [7]	Activity (HCT-116)	Activity [8]	Activity [9]	Activity (PC-3)	Activity (Mus musculus [10])
OC[C@H]1O[C@@H](O[C@@H]2[C@@H](O)[C@H](O[C@@H]3[C@@H](O)[C@H](O[C@@H]4[C@@H](O)[C@H](O[C@@H]5[C@@H](O)[C@H](O)O[C@H](CO)[C@H]5O)O[C@H](CO)[C@H]4O)O[C@H](CO)[C@H]3O)O[C@H](CO)[C@H]2O)[C@H](O)[C@@H](O)[C@@H]1O	Active	Active	Active	Active	Active	Active	–	–	–	–	–	–	–
OC[C@H]1O[C@@H](O[C@@H]2[C@@H](O)[C@H](O[C@@H]3[C@@H](O)[C@H](O[C@@H]4[C@@H](O)[C@H](O[C@@H]5[C@@H](O)[C@H](O[C@H]6[C@H](O)[C@@H](CO)OC(O)[C@H]6O)O[C@H](CO)[C@H]5O)O[C@H](CO)[C@H]4O)O[C@H](CO)[C@H]3O)O[C@H](CO)[C@H]2O)[C@H](O)[C@@H](O)[C@@H]1O (some centres not stated)	Active	Active	Active	Active	Active	Active	Non-toxic	Non-toxic	Non-toxic	Non-toxic	Non-toxic	Non-toxic	–
OC[C@H]1O[C@@H](O[C@@H]2[C@@H](O)[C@H](O[C@@H]3[C@@H](O)[C@H](O[C@@H]4[C@@H](O)[C@H](O[C@@H]5[C@@H](O)[C@H](O[C@@H]6[C@@H](O)[C@H](O[C@@H]7[C@@H](O)[C@H](O)O[C@H](CO)[C@H]7O)O[C@H](CO)[C@H]6O)O[C@H](CO)[C@H]5O)O[C@H](CO)[C@H]4O)O[C@H](CO)[C@H]3O)O[C@H](CO)[C@H]2O)[C@H](O)[C@@H](O)[C@@H]1O	Active	Active	Active	Active	Active	Active	–	–	–	–	–	–	–
OC[C@H]1O[C@@H](O[C@@H]2[C@@H](O)[C@H](O[C@@H]3[C@@H](O)[C@H](O[C@@H]4[C@@H](O)[C@H](O[C@H]5[C@H](O)[C@@H](CO)OC(O)[C@H]5O)O[C@H](CO)[C@H]4O)O[C@H](CO)[C@H]3O)O[C@H](CO)[C@H]2O)[C@H](O)[C@@H](O)[C@@H]1O (some centres not stated)	Active	Active	Active	Active	Active	Active	Non-toxic	Non-toxic	Non-toxic	Non-toxic	Non-toxic	Non-toxic	Active
